# Measured values published in ChEMBL document CHEMBL2384929, “Synthesis and biological evaluation of fluoro analogues of antimitotic phenstatin” (Bioorg Med Chem, 2013).
# How the values were obtained:
# [1] = test system: M14; experiment: Cytotoxicity against human M14 cells assessed as growth inhibition at 10 uM after 48 hrs by SRB assay; format: functional; conditions: M14, 48 h, read-out: GI
# Method in brief: (§1)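 Single-dose NCI 60-cell screen at 10 µM with 48 h exposure and sulforhodamine B read-out. Values are percentage growth per cell line. A summary ratio counts cell lines with 0–50% growth over all cell lines tested.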
# [2] = test system: SW-620; experiment: Cytotoxicity against human SW620 cells assessed as growth inhibition at 10 uM after 48 hrs by SRB assay; format: functional; conditions: SW-620, 48 h, read-out: GI; method in brief: as §1
# [3] = test system: HCC 2998; experiment: Cytotoxicity against human HCC2998 cells assessed as growth inhibition at 10 uM after 48 hrs by SRB assay; format: functional; conditions: HCC 2998, 48 h, read-out: GI; method in brief: as §1
# [4] = test system: SR; experiment: Cytotoxicity against human SR cells assessed as growth inhibition at 10 uM after 48 hrs by SRB assay; format: functional; conditions: read-out: GI; method in brief: as §1
# [5] = test system: MCF7; experiment: Cytotoxicity against human MCF7 cells assessed as growth inhibition at 10 uM after 48 hrs by SRB assay; format: functional; conditions: MCF7, 48 h, read-out: GI; method in brief: as §1
# [6] = test system: KM12; experiment: Cytotoxicity against human KM12 cells assessed as growth inhibition at 10 uM after 48 hrs by SRB assay; format: functional; conditions: KM12, 48 h, read-out: GI; method in brief: as §1
# [7] = test system: HCT-15; experiment: Cytotoxicity against human HCT15 cells assessed as growth inhibition at 10 uM after 48 hrs by SRB assay; format: functional; conditions: HCT-15, 48 h, read-out: GI; method in brief: as §1
# [8] = species: Ovis aries; experiment: Inhibition of sheep brain tubulin assembly at 100 uM by DAPI staining-based fluorescence assay
# Method in brief: (§2)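 Tubulin from sheep brain, purified by two assembly–disassembly cycles, at about 2–3 mg/mL in 0.1 M MES, 0.5 mM MgCl2, 1 mM EGTA, 1 mM GTP, pH 6.6. Assembly followed by DAPI fluorescence at 37 °C. Single-point inhibition tested at 100 µM. IC50 is the concentration halving the assembly rate relative to no compound, mean of two experiments, with reference inhibitors run the same day.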
# [9] = test system: K562; experiment: Cytotoxicity against human K562 cells assessed as growth inhibition at 10 uM after 48 hrs by SRB assay; format: functional; conditions: K562, 48 h, read-out: GI; method in brief: as §1
# [10] = test system: HL-60(TB); experiment: Cytotoxicity against human HL-60(TB) cells assessed as growth inhibition at 10 uM after 48 hrs by SRB assay; format: functional; conditions: HL-60, 48 h, read-out: GI
# Method in brief: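 Single high dose of 10 µM in the NCI 60-cell disease-oriented human tumour panel, with 48 h exposure and sulforhodamine B read-out of percentage growth.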
# [11] = test system: MDA-MB-468; experiment: Cytotoxicity against human MDA-MB-468 cells assessed as growth inhibition at 10 uM after 48 hrs by SRB assay; format: functional; conditions: MDA-MB-468, 48 h, read-out: GI; method in brief: as §1
# [12] = test system: NCI-H522; experiment: Cytotoxicity against human NCI-H522 cells assessed as growth inhibition at 10 uM after 48 hrs by SRB assay; format: functional; conditions: NCI-H522, 48 h, read-out: GI; method in brief: as §1
# [13] = test system: MDA-MB-435; experiment: Cytotoxicity against human MDA-MB-435 cells assessed as growth inhibition at 10 uM after 48 hrs by SRB assay; format: functional; conditions: MDA-MB-435, 48 h, read-out: GI; method in brief: as §1
# [14] = Inhibition of sheep brain tubulin assembly by DAPI staining-based fluorescence assay; design: species or system Ovis aries; method in brief: as §2
# [15] = test system: OVCAR-3; experiment: Cytotoxicity against human OVCAR3 cells assessed as growth inhibition after 48 hrs by SRB assay; format: functional; conditions: OVCAR-3, 48 h
# Method in brief: (§3)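 Run in the NCI 60 human tumour cell line panel. Cells exposed for 48 h, growth read by sulforhodamine B. Compounds were first screened at a single 10 µM dose, and those meeting preset threshold inhibition criteria went on to the 5-dose screen. GI50 is the molar concentration giving 50% growth inhibition.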
# [16] = test system: DU-145; experiment: Cytotoxicity against human DU145 cells assessed as growth inhibition after 48 hrs by SRB assay; format: functional; conditions: DU-145, 48 h; method in brief: as §3
# [17] = test system: NCI-H460; experiment: Cytotoxicity against human NCI-H460 cells assessed as growth inhibition after 48 hrs by SRB assay; format: functional; conditions: NCI-H460, 48 h; method in brief: as §3
# [18] = test system: HL-60(TB); experiment: Cytotoxicity against human HL-60(TB) cells assessed as growth inhibition after 48 hrs by SRB assay; format: functional; conditions: HL-60, 48 h
# Method in brief: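 NCI 60-human-cancer-cell-line screen; only compounds meeting predetermined threshold inhibition criteria in the single-dose test went on to the 5-dose screen. Cells exposed for 48 h and growth read by sulforhodamine B assay. GI50 is the molar concentration giving 50% growth inhibition of tumour cells.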
# [19] = test system: Malme-3M; experiment: Cytotoxicity against human MALME-3M cells assessed as growth inhibition after 48 hrs by SRB assay; format: functional; method in brief: as §3
# [20] = test system: SNB-75; experiment: Cytotoxicity against human SNB75 cells assessed as growth inhibition after 48 hrs by SRB assay; format: functional; conditions: SNB-75, 48 h; method in brief: as §3
# [21] = test system: NCI-H23; experiment: Cytotoxicity against human NCI-H23 cells assessed as growth inhibition after 48 hrs by SRB assay; format: functional; conditions: NCI-H23, 48 h; method in brief: as §3
# [22] = test system: Hs-578T; experiment: Cytotoxicity against human Hs578T cells assessed as growth inhibition after 48 hrs by SRB assay; format: functional; method in brief: as §3
# [23] = test system: NCI/ADR-RES; experiment: Cytotoxicity against human NCI/ADR-RES cells assessed as growth inhibition after 48 hrs by SRB assay; format: functional; method in brief: as §3
# [24] = test system: MDA-MB-231; experiment: Cytotoxicity against human MDA-MB-231 cells assessed as growth inhibition after 48 hrs by SRB assay; format: functional; conditions: MDA-MB-231, 48 h; method in brief: as §3
# [25] = test system: ACHN; experiment: Cytotoxicity against human ACHN cells assessed as growth inhibition after 48 hrs by SRB assay; format: functional; method in brief: as §3
# [26] = test system: BT-549; experiment: Cytotoxicity against human BT549 cells assessed as growth inhibition after 48 hrs by SRB assay; format: functional; conditions: BT-549, 48 h; method in brief: as §3
# [27] = test system: NCI-H522; experiment: Cytotoxicity against human NCI-H522 cells assessed as growth inhibition after 48 hrs by SRB assay; format: functional; conditions: NCI-H522, 48 h; method in brief: as §3
# [28] = test system: SF-268; experiment: Cytotoxicity against human SF268 cells assessed as growth inhibition after 48 hrs by SRB assay; format: functional; conditions: SF-268, 48 h; method in brief: as §3
# [29] = test system: MDA-MB-435; experiment: Cytotoxicity against human MDA-MB-435 cells assessed as growth inhibition after 48 hrs by SRB assay; format: functional; conditions: MDA-MB-435, 48 h; method in brief: as §3
# [30] = test system: PC-3; experiment: Cytotoxicity against human PC3 cells assessed as growth inhibition after 48 hrs by SRB assay; format: functional; conditions: PC-3, 48 h; method in brief: as §3
# [31] = test system: SNB-19; experiment: Cytotoxicity against human SNB19 cells assessed as growth inhibition after 48 hrs by SRB assay; format: functional; conditions: SNB-19, 48 h; method in brief: as §3
# [32] = test system: RXF 393; experiment: Cytotoxicity against human RXF393 cells assessed as growth inhibition after 48 hrs by SRB assay; format: functional; conditions: RXF 393, 48 h; method in brief: as §3
# [33] = test system: SN12C; experiment: Cytotoxicity against human SN12C cells assessed as growth inhibition after 48 hrs by SRB assay; format: functional; method in brief: as §3
# [34] = test system: HCT-15; experiment: Cytotoxicity against human HCT15 cells assessed as growth inhibition after 48 hrs by SRB assay; format: functional; conditions: HCT-15, 48 h; method in brief: as §3
# [35] = test system: KM12; experiment: Cytotoxicity against human KM12 cells assessed as growth inhibition after 48 hrs by SRB assay; format: functional; conditions: KM12, 48 h; method in brief: as §3
# [36] = test system: SR; experiment: Cytotoxicity against human SR cells assessed as growth inhibition after 48 hrs by SRB assay; format: functional; method in brief: as §3
# [37] = test system: SW-620; experiment: Cytotoxicity against human SW620 cells assessed as growth inhibition after 48 hrs by SRB assay; format: functional; conditions: SW-620, 48 h; method in brief: as §3
# [38] = test system: M14; experiment: Cytotoxicity against human M14 cells assessed as growth inhibition after 48 hrs by SRB assay; format: functional; conditions: M14, 48 h; method in brief: as §3
# [39] = test system: K562; experiment: Cytotoxicity against human K562 cells assessed as growth inhibition after 48 hrs by SRB assay; format: functional; conditions: K562, 48 h; method in brief: as §3
# [40] = test system: CCRF-CEM; experiment: Cytotoxicity against human CCRF-CEM cells assessed as growth inhibition after 48 hrs by SRB assay; format: functional; method in brief: as §3
# [41] = test system: SK-OV-3; experiment: Cytotoxicity against human SKOV3 cells assessed as growth inhibition after 48 hrs by SRB assay; format: functional; conditions: SK-OV-3, 48 h; method in brief: as §3
# [42] = test system: SF-539; experiment: Cytotoxicity against human SF539 cells assessed as growth inhibition after 48 hrs by SRB assay; format: functional; conditions: SF-539, 48 h; method in brief: as §3
smiles,measurement,setting,value
COc1ccc(C(=O)c2ccc(OC)c(N)c2OC)cc1F,inhibition of growth at 10 µM,[1],43%
same,inhibition of growth at 10 µM,[2],77%
same,inhibition of growth at 10 µM,[3],72%
same,inhibition of growth at 10 µM,[4],61%
same,inhibition of growth at 10 µM,[5],52%
same,inhibition of growth at 10 µM,[6],59%
same,inhibition of growth at 10 µM,[7],53%
same,inhibition,[8],45%
same,inhibition of growth at 10 µM,[9],71%
same,inhibition of growth at 10 µM,[10],49%
same,inhibition of growth at 10 µM,[11],81%
same,inhibition of growth at 10 µM,[12],45%
same,inhibition of growth at 10 µM,[13],100%
COc1ccc(C(=O)c2cc(OC)c(OC)c(OC)c2)cc1O [PHENSTATIN],IC50,[14],3.43 µM
same,GI50,[15],0.002 µM
same,GI50,[16],0.034 µM
same,inhibition,[8],99%
same,GI50,[17],0.006 µM
COc1cc([C@@H]2c3cc4c(cc3C[C@H]3COC(=O)[C@@H]32)OCO4)cc(OC)c1OC [DESOXYPODOPHYLLOTOXIN],IC50,[14],1.76 µM
same,inhibition,[8],100%
C=C(c1cc(OC)c(OC)c(OC)c1)c1cc(OC)c(F)cc1OC,GI50,[18],0.273 µM
same,GI50,[19],> 10 µM
same,GI50,[15],0.521 µM
same,GI50,[20],0.92 µM
same,GI50,[21],2.2 µM
same,GI50,[22],2.19 µM
same,GI50,[23],0.375 µM
same,GI50,[16],2.44 µM
same,GI50,[24],0.945 µM
same,inhibition,[8],44%
same,GI50,[25],6.54 µM
same,GI50,[26],4.12 µM
same,GI50,[27],0.601 µM
same,GI50,[28],2.67 µM
same,GI50,[29],0.26 µM
same,GI50,[30],2.24 µM
same,GI50,[31],3.3 µM
same,GI50,[32],2.16 µM
same,GI50,[33],0.498 µM
same,GI50,[34],0.666 µM
same,GI50,[35],0.568 µM
same,GI50,[17],1.22 µM
same,GI50,[36],0.455 µM
same,GI50,[37],0.587 µM
same,GI50,[38],0.547 µM
same,GI50,[39],0.34 µM
same,GI50,[40],1.1 µM
same,GI50,[41],1.05 µM
same,GI50,[42],2.16 µM
COc1ccc(C(=O)c2cc(F)c(F)c(OC)c2F)cc1OC(=O)CCl,inhibition,[8],46%
COc1ccc(C(=O)c2cc(F)c(F)c(OC)c2F)cc1O,IC50,[14],28.2 µM
same,GI50,[18],2.02 µM
same,GI50,[19],9.53 µM
same,GI50,[15],1.5 µM
same,GI50,[20],1.74 µM
same,GI50,[21],3.75 µM
same,GI50,[22],1.6 µM
same,GI50,[23],0.789 µM
same,GI50,[16],2.08 µM
same,GI50,[24],2.09 µM
same,inhibition,[8],88%
same,GI50,[25],6.84 µM
same,GI50,[26],3.13 µM
same,GI50,[27],1.34 µM
same,GI50,[28],3.85 µM
same,GI50,[29],0.285 µM
same,GI50,[30],3.72 µM
same,GI50,[31],4.39 µM
same,GI50,[32],2.47 µM
same,GI50,[33],5.16 µM
same,GI50,[34],1.76 µM
same,GI50,[35],1.03 µM
same,GI50,[17],2.23 µM
same,GI50,[36],0.969 µM
same,GI50,[37],0.703 µM
same,GI50,[38],0.804 µM
same,GI50,[39],0.186 µM
same,GI50,[40],3.31 µM
same,GI50,[41],2.44 µM
same,GI50,[42],2.47 µM
COc1ccc(C(=O)c2cc(OC)c(OC)c(OC)c2N)cc1F,IC50,[14],2 µM
